From PubChem
A selection: hits, their analogues and other compounds. The true share with any hit is near 3.4%.
Runt-CBFb FRET = blocks binding of human RUNX1 Runt domain to CBFb; Q01196+Q13951; Cerulean-Runt/Venus-CBFb FRET ratio 530/480, 1 h; inhibition, % at 20 µM; 220,000 compounds, 0.46% hits;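 active = inhibition over about 50% at 20 µM in the single-dose screen, limit read from the data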;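 note: 0% = DMSO wells and 100% = excess unlabeled CBFb competitor control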
Target sequence (Q01196 whole entry, looked up, the tested form may be a part): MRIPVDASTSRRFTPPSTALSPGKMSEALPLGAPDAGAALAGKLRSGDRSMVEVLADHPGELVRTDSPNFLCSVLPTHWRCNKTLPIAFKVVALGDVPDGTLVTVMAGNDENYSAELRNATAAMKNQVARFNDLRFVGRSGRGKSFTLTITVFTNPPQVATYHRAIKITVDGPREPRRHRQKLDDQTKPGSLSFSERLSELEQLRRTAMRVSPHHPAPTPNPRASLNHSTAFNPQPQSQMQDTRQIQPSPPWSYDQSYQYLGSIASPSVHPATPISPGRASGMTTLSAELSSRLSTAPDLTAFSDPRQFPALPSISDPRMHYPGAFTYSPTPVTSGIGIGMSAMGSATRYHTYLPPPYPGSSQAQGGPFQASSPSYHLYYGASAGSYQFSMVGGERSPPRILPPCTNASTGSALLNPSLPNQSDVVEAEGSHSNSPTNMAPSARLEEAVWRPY
Target sequence (Q13951 whole entry, looked up, the tested form may be a part): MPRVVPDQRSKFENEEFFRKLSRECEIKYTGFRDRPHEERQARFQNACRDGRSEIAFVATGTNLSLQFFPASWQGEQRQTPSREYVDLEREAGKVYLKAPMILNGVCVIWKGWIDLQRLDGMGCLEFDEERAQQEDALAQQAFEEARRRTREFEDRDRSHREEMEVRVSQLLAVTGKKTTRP
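Doses: 20 µM compound in 1% DMSO | Material: Cerulean-labeled Runt domain protein | Amount: Each fluorescent fusion protein 100 nM | Schedule: Two 1 h room-temperature incubations shielded from light | Measured by: FRET fluorescence | Evaluation: Loss of energy transfer signal | Controls: Unlabeled CBFb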
Runt-SMMHC FRET = blocks binding of human RUNX1 Runt domain to CBFb-SMMHC | Q01196+Q13951 | Cerulean-Runt/Venus-CBFb-SMMHC FRET ratio 530/480, 1 h | inhibition, % at 20 µM | 220,000 compounds, 0.74% hits | AID 1434;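 active = mean inhibition across duplicate retests at 20 µM reaching about 50%, limit read from the data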;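 note: 0% = DMSO wells and 100% = wells with excess untagged CBFb-SMMHC; inhibitors lower the FRET ratio by blocking Runt binding to CBFb-SMMHC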
Wee1 stabilizer = blocks degradation of human Wee1 kinase. P30291. HeLa Luc-Wee1K328M stability, luciferase luminescence; 100% = proteasome inhibitor MG132 effect. reporter increase, % at 5 µM. 220,000 compounds, 1.2% hits. AID 1321;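 active = activation above the mean of all tested compounds plus 3 SD, set per screening run, cut at about 8.8% in these data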;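 note: cells exposed to compound for 20 h before luminescence read; 0% = DMSO alone and 100% = MG132 at 30 µM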
RanGTP-Imp inh = inhibitors of RanGTP-importin-beta interaction, primary screen, biochemical, FRET, CFP-Ran, YFP-importin-beta, homogeneous. cell-free CFP-Ran/YFP-importin-beta FRET ratio. inhibition, % (no concentration beside the values). 300,000 compounds, 1.1% hits;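 active = more than half of the replicate wells show a fall in the fluorescence ratio signal beyond about 16%, limit read from the data, passing the limit was not always enough; inconclusive = exactly half of the replicate wells pass the set limit; inactive = fewer than half of replicates pass the limit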;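 note: 0% = DMSO wells and 100% = Ran loaded with GDP instead of GTP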
Efa HMGR inh = blocks class II HMG-CoA reductase of Enterococcus faecalis; purified E. faecalis HMGR, NADPH absorbance 340 nm kinetic; inhibition, % at 10 µM; 190,000 compounds, 0.41% hits; AID 1066;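 active = inhibition above a set limit, the median over all tested compounds plus 3 SD, cut at about 9.5% in these data; inconclusive = no clear call, values can overlap the other calls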;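 note: enzyme runs in reverse so mevalonate oxidation gives rising NADPH absorbance; 0% = complete reaction with DMSO and 100% = background rate lacking mevalonate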
PHOSPHO1 block = blocks human PHOSPHO1 phosphatase activity. Q8TCT1. recombinant PHOSPHO1, absorbance phosphatase assay. inhibition, % at 13.3 µM. 290,000 compounds, 1.1% hits. AID 1565; in the data active = inhibition above about 60%
* marks the source's active call; other numbers are inactive results; ? = inconclusive; / = no result shown.

SMILES	Runt-CBFb FRET	Runt-SMMHC FRET	Wee1 stabilizer	RanGTP-Imp inh	Efa HMGR inh	PHOSPHO1 block
N#CCc1cnc2ccccc2n1	1	-5	-1	29*	/	20
COc1ccc(OC)c(-n2c(-c3ccc(O)cc3O)n[nH]c2=S)c1	18	5	-1	?	/	51
COc1ccc(OC)c(NS(=O)(=O)c2c(C(=O)N3CCCCCC3)c(C)n(C)c2C)c1	/	/	/	3	/	8
O=C(COCc1nc2ccccc2c(=O)[nH]1)NCC1CCCCC1	-1	3	0	0	15*	-6
Cc1ccc(C(CC(=O)N2CCOCC2)c2ccco2)cc1 (centres undefined)	1	0	6	-3	-6	10
CN(CC(=O)Oc1ccc(-c2nnco2)cc1)S(=O)(=O)c1ccc(F)cc1	/	/	/	3	/	/
COc1ccccc1CNc1cc(C)ccc1C	-1	2	9.5*	-2	-2	13
CSc1ccccc1NC(=O)c1cc(-c2cccs2)on1	-2	-2	9.4*	3	-3	6
Cc1cc(Cl)ccc1N=c1ssnc1Cl	7	38	-1	0	-4	96*
CCn1nc(NC(C)=O)c2cc3ccc(C)cc3nc21	/	/	/	4	/	/
COc1cc(OC)cc(-c2n[nH]c(=S)n2-c2cc(OC)ccc2OC)c1	2	8	4	-1	-2	82*
N#CC1=C(SCC(=O)c2ccccc2)NC2=C(C(=O)CCC2)C1c1ccco1 (centres undefined)	8	-6	9.8*	-1	-4	-20
CCOC(=O)N1CCN(S(=O)(=O)N2CCCC(C(=O)NCCc3ccc(Cl)cc3)C2)CC1 (centres undefined)	/	/	/	4	/	24
CCN(CC)c1ccc2cc(C=O)c(=O)oc2c1	17	60*	3	126*	5	-3
CCCCNC(=O)C1c2ccccc2Oc2ccccc21	2	1	-1	22*	-5	28
CC1CCCN(C(=O)COC(=O)CNS(=O)(=O)c2ccc3ccccc3c2)C1 (centres undefined)	/	/	/	-1	/	/
C[C@H](NC(=O)c1nc[nH]c1C(=O)NCCCCCNC(=O)OC(C)(C)C)C(=O)OCc1ccccc1	-4	-3	9.1*	?	-4	14
Cn1c(SCC(=O)N2CCOCC2)nnc1-c1ccncc1	/	/	/	3	/	19
CC1CCCCC1NC(=O)CN1C(=O)c2cccc(N)c2C1=O (centres undefined)	21	86*	-1	-4	-6	33
O=c1/c(=C\c2cc([N+](=O)[O-])cc([N+](=O)[O-])c2O)sc2nc3ccccc3n12	25	31	4	/	9	67*
COC(=O)c1cc(=O)n(Cc2cccs2)c(=Nc2ccc(F)cc2)s1	0	0	-1	8	-2	32
Cn1c(NC(=O)c2ccc(C(C)(C)C)cc2)cc(=O)n(C)c1=O	-1	-3	-1	/	6	40
COc1ccccc1C(=O)COC(=O)CN1C(=O)C2CC=CCC2C1=O (centres undefined)	/	/	/	-5	/	/
COCCNC(=O)/C(C#N)=C/c1cc(C(C)C)c(OC)cc1C	-2	-2	6	1	-2	61*
COCCN(C(=S)Nc1c(C)cccc1C)C(C)c1cccnc1 (centres undefined)	2	8	-2	0	1	1
SMILES	Runt-CBFb FRET	Runt-SMMHC FRET	Wee1 stabilizer	RanGTP-Imp inh	Efa HMGR inh	PHOSPHO1 block
O=C(CSc1nnc(CNc2ccc(F)cc2)n1Cc1ccco1)N1CCOCC1	0	-1	-2	4	1	88*
CCN(CC)c1ccc2cc(NC(=O)CCC(=O)O)c(=O)oc2c1	18	63*	-1	136*	-3	7
Cc1ccc2oc(C(=O)NCC3CCOCC3)c(C)c2c1	/	/	/	-4	/	33
O=C(CNCc1ccco1)Nc1ccc(N2CCCCCC2)cc1	0	2	3	1	11*	13
CCN1CCN(Cc2c(C(=O)N/N=C(\C)c3ccc(Cl)cc3)nnn2-c2nonc2N)CC1	/	/	/	-2	/	27
Cc1ccc(CCNC(=O)C2CCCN(c3ncnc4c3nc3n4CCCCC3)C2)cc1 (centres undefined)	/	/	/	-2	/	80*
CCOc1ccc(N2CSC3=C(C#N)C(c4ccco4)CC(=O)N3C2)cc1 (centres undefined)	28	19	1	6	-3	94*
O=C(CNCC1CCCCC1)Nc1ccccc1N1CCCCC1	/	-3	0	-4	-2	28
O=C(CCC(=O)N1CCc2ccccc21)N1CCc2ccccc21	/	/	-2	/	/	/
Cc1cc(S(=O)(=O)N2CCN(c3ccccc3C)CC2)ccc1F	-1	-1	0	-2	0	41
O=C(O)/C=C/C(=O)Nc1ccc2c(c1)C(=O)c1ccccc1C2=O	0	-10	9.9*	-1	/	42
O=C(CN1CCc2ccccc2C1)c1cccs1	1	0	1	25*	-11	5
COc1ccc(CNC(=O)C2CCCN(S(=O)(=O)c3ccc4c(c3)CCCN4C(C)=O)C2)cc1 (centres undefined)	/	/	/	1	/	20
Cn1c(=O)[nH]c(=O)c2c1nc(N1CCCCCC1)n2CCSc1nc2ccccc2[nH]1	-2	-3	11*	0	-2	1
COc1cccc(N2CCN(C(=O)CN3C(=O)NC(C)(c4ccc5ccccc5c4)C3=O)CC2)c1 (centres undefined)	/	/	/	9	/	/
Nn1c(SCC(=O)Nc2ccc3c(c2)OCCO3)nnc1C(F)(F)F	0	5	-1	2	-6	91*
CCCCOc1ccc(-c2nc(=S)[nH][nH]2)cc1	25	31	1	1	0	80*
CCOC(=O)NC(=O)/C(C=Nc1ccc(Cl)cc1)=C(\C)O	-1	0	2	1	-8	16
COCCC(=O)N1CCCC(C(=O)c2ccc3c4c(cccc24)CC3)C1 (centres undefined)	1	-4	3	1	11*	8
O=C(CSc1nc(-c2ccccc2)nc2c1Cc1ccccc1O2)Nc1ccc(C(=O)O)cc1	40	-31	4	/	15*	-21
CCN1/C(=C\C=C2\C(=O)N(C)C(=S)N2C)Sc2ccccc21	15	5	-1	0	-1	-18
COc1ccccc1CC(=O)Nc1cccc2ccccc12	/	/	/	-2	/	35
